In one data set the test system is Plasmodium falciparum. Kind of data set: Antiplasmodial activity against chloroquine-sensitive Plasmodium falciparum NF54 infected in erythrocytes assessed as reduction in parasite growth incubated for 48 hrs by lactate dehydrogenase assay. It is filed as functional, organism-based. As to conditions: NF54, Erythrocyte. In outline: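 P. falciparum NF54 cultured in supplemented RPMI-1640 at 37 °C under 5% CO₂/3% O₂/92% N₂. Rings synchronised with 5% D-sorbitol and set to 2% parasitaemia, 2% haematocrit. Serial dilutions added after a 24 h incubation, then a further 48 h incubation. Quinine as positive control. pLDH read-out with tetrazolium-phenazine ethosulphate, 40 min at 37 °C, A620. IC50 from log sigmoid dose-response curves, triplicate.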

A short description of data set [1]: Binding affinity to recombinant Plasmodium falciparum HSP70-1 expressed in Escherichia coli assessed as dissociation rate constant by SPR analysis. Put shortly: (§1)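 MP-SPR at 25 °C in PBS-Tween 20 with 20 mM EDTA, pH 7.4. Analyte at 0, 1.25, 2.5, 5 and 10 nM, injected three times. Association 3 min, dissociation 10 min. Double-referenced, global 1:1 Langmuir fit.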
Background: In SPR one partner is held on a chip, and binding of the other changes the refractive index at the surface.

Data set [2] in a line: Binding affinity to recombinant Plasmodium falciparum HSP70-1 expressed in Escherichia coli assessed as steady state affinity by SPR analysis. Put shortly:
as §1

Data set [3] is described as follows: Binding affinity to recombinant Plasmodium falciparum HSP70-z expressed in Escherichia coli assessed as dissociation rate constant by SPR analysis. In outline:
as §1

A short description of data set [4]: Binding affinity to recombinant Plasmodium falciparum HSP70-z expressed in Escherichia coli assessed as steady state affinity by SPR analysis. Put shortly: as §1
Data set [5] can be described thus: Selectivity index, ratio of IC50 for human HEK293 cells to IC50 for Plasmodium falciparum NF54. The format is toxicity. As to conditions: read-out: Ratio IC50.
The test system of a further data set is HEK293. Kind of data set: Cytotoxicity against human HEK293 cells incubated for 48 hrs by MTT assay. The format is cell-based. As to conditions: HEK293, 48 h. In outline: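 HEK-293 monolayers grown in DMEM with 10% FBS and penicillin/streptomycin at 37 °C, 5% CO₂. Cells at 10 000/well exposed 48 h to serial dilutions with final DMSO under 1%. Camptothecin as positive control. MTT (5 mg/ml in PBS pH 7.3) added for 2 h, formazan dissolved in DMSO, read at A540 with 690 nm reference. IC50 from % viability, triplicate.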
(In general: Tetrazolium assays rely on reduction of a dye to a coloured formazan, in cell work by metabolically active cells.)

The results in this text go back to ChEMBL document CHEMBL4814004, “Design and synthesis of quinoline-pyrimidine inspired hybrids as potential plasmodial inhibitors” (Eur J Med Chem, 2021).

As for `COc1ccc(-c2cc(-c3ccc(OC)c(OC)c3)nc(N3CCN(c4ccnc5cc(Cl)ccc45)CC3)n2)cc1`, in the data set with Plasmodium falciparum, the IC50 was 17800 nM.
Still for that read-out and setting: for `Clc1ccc2c(N3CCN(c4nc(-c5ccccc5)cc(-c5ccccc5)n4)CC3)ccnc2c1` the value was 7500 nM; for `COc1ccc(C(=O)/C=C/c2ccc(OC)c(OC)c2)c(O)c1`, 3180 nM; for `Oc1ccc(-c2cc(-c3ccc(O)c(O)c3)nc(N3CCN(c4ccnc5cc(Cl)ccc45)CC3)n2)cc1`, 2660 nM.
On the same count and under the same terms, to `COc1ccc(/C=C/C(=O)c2ccc(O)cc2)c(O)c1` belongs 590 nM.
`COc1ccc(-c2cc(-c3ccc(OC)c(OC)c3)nc(N3CCN(c4ccnc5cc(Cl)ccc45)CC3)n2)cc1OC`: the IC50 with Plasmodium falciparum came to 6170 nM. The “Dissociation rate constant (koff)” value is 7 10^-2/s in data set [1] and 7.48 10^-2/s in data set [3]. Also, the Kd came to 26.1 nM in data set [2] and 2050 nM in data set [4].
For the compound `COc1ccc(-c2cc(-c3ccc(C)cc3)nc(NCCNc3ccnc4cc(Cl)ccc34)n2)cc1`, the IC50 in the data set on Plasmodium falciparum turned out to be 4300 nM.
Regarding `COc1ccc(-c2cc(-c3ccc(OC)cc3)nc(N3CCN(c4ccnc5cc(Cl)ccc45)CC3)n2)cc1`, in the data set with Plasmodium falciparum, the IC50 was determined as 7690 nM. Moreover, the “Dissociation rate constant (koff)” value is 1.32 10^-2/s in data set [1] and 8.24 10^-2/s in data set [3]. Further, the figures for the Kd in data set [2] and in data set [4] were 2.19 nM and 13700 nM, respectively.
For the compound `CC[C@@]1(O)C(=O)OCc2c1cc1n(c2=O)Cc2cc3ccccc3nc2-1` [CAMPTOTHECIN], the selectivity ratio in data set [5] came to 0.01.
Turning to `Cc1ccc(-c2cc(-c3ccc(Cl)cc3)nc(NCCCCNc3ccnc4cc(Cl)ccc34)n2)cc1`, the IC50 in the data set on Plasmodium falciparum came out at 9490 nM.
Consider `COc1ccc(-c2cc(-c3ccc(C)cc3)nc(NCCCNc3ccnc4cc(Cl)ccc34)n2)cc1`, for which, in the data set on Plasmodium falciparum, the half-maximal inhibitory concentration (IC50) was 2710 nM.
Same read-out and setting: for `COc1ccc(-c2cc(-c3ccc(C)cc3)nc(N3CCN(c4ccnc5cc(Cl)ccc45)CC3)n2)cc1` the value was 2630 nM.
In the case of `COc1ccc(-c2cc(-c3ccc(OC)cc3)nc(NCCCCNc3ccnc4cc(Cl)ccc34)n2)cc1`, in the data set on Plasmodium falciparum, the IC50 is 83000 nM.
The same measure, in the same setting: to `COc1ccc(-c2cc(-c3ccc(OC)c(OC)c3)nc(NCCCCNc3ccnc4cc(Cl)ccc34)n2)cc1` belongs 2610 nM.
In the data set on HEK293, `CCN(CC)CCCC(C)Nc1ccnc2cc(Cl)ccc12` (centres undefined) [CHLOROQUINE] registered an IC50 of 101000 nM.
`C=C[C@H]1CN2CC[C@H]1C[C@H]2[C@H](O)c1ccnc2ccc(OC)cc12` [QUININE]: the figures for the IC50 in the data set on Plasmodium falciparum and in the data set on HEK293 were 108 nM and 134000 nM, respectively. In data set [5], the selectivity ratio is 1240.
In the case of `Oc1ccc(-c2cc(-c3ccc(O)c(O)c3)nc(NCCCCNc3ccnc4cc(Cl)ccc34)n2)cc1`, in the data set on Plasmodium falciparum, the IC50 turned out to be 1620 nM. The “Dissociation rate constant (koff)” value in data set [1] is on record as 7.84 10^-2/s; in data set [3], 9.06 10^-2/s. In addition, the figures for the Kd in data set [2] and in data set [4] were 281 nM and 4750 nM, respectively.
For the compound `Cc1ccc(-c2cc(-c3ccc(Cl)cc3)nc(N3CCN(c4ccnc5cc(Cl)ccc45)CC3)n2)cc1`, the IC50 in the data set on Plasmodium falciparum was found to be 13100 nM.
As for `Oc1ccc(-c2cc(-c3ccc(O)cc3)nc(NCCCCNc3ccnc4cc(Cl)ccc34)n2)cc1`, the IC50 with Plasmodium falciparum worked out at 320 nM; in the data set with HEK293 it was 3160 nM. The “Dissociation rate constant (koff)” value in data set [1] was 8.81 10^-2/s; in data set [3], 1.2 10^-1/s. Moreover, the Kd in data set [2] was determined as 11.4 nM; in data set [4], 4.43 nM. In addition, the selectivity ratio in data set [5] amounted to 9.79.

In general, IC50 refers to the midpoint of a concentration-inhibition curve. The Kd is the equilibrium constant for the complex coming apart.
